Test results as given in ChEMBL document CHEMBL3046106, “Synthesis and herbicidal activity of diphenyl ether derivatives containing unsaturated carboxylates” (J Agric Food Chem, 2011).

Key:
Abutilon theophrasti [1] = test: Herbicidal activity against Abutilon theophrasti (velvetleaf) at 100 g/hm2 postemergent application after 2 weeks; type: functional
How it was run: (§1)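 Seedlings grown 14 days in the greenhouse; plants uniform in size and stage were chosen. Test compound in acetone sprayed post-emergence at a carrier volume equivalent to 187 L/ha. Plants returned to the greenhouse and watered; untreated plants served as control. Each species scored visually two weeks after application on a 0–100 scale (0 no activity, 100 total control).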

Digitaria sanguinalis [2] = test: Herbicidal activity against Digitaria sanguinalis (hairy crabgrass) at 100 g/hm2 postemergent application after 2 weeks; type: functional; how it was run: as §1
Echinochloa crus-galli [3] = test: Herbicidal activity against Echinochloa crus-galli (barnyard grass) at 100 g/hm2 postemergent application after 2 weeks; type: functional; how it was run: as §1
[4] = Crop selectivity index, ratio of LD10 for soybean to LD90 for velvetleaf
Triticum aestivum [5] = test: Toxicity against Triticum aestivum (wheat) at 400 g/hm2 postemergent application after 2 weeks; type: organism-based; settings: in vivo, other, 336 h
How it was run: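 Greenhouse post-emergence test: plants grown 14 days, then chosen for uniform size and stage. Compound dissolved in acetone and sprayed at a carrier volume equivalent to 187 L per hectare, over […]. Untreated plants served as control. Plants were rated two weeks after application on a 0–100 scale (0 no activity, 100 total control).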

Triticum aestivum [6] = test: Toxicity against Triticum aestivum (wheat) at 100 g/hm2 postemergent application after 2 weeks; type: organism-based; settings: in vivo, other, 336 h; how it was run: as §1
Glycine max [7] = test: Toxicity against Glycine max (soybean) at 400 g/hm2 postemergent application after 2 weeks; type: organism-based; settings: in vivo, other, 336 h; how it was run: as §1
Glycine max [8] = test: Toxicity against Glycine max (soybean) at 100 g/hm2 postemergent application after 2 weeks; type: organism-based; settings: in vivo, other, 336 h; how it was run: as §1
Glycine max [9] = test: Toxicity against Glycine max (soybean) at postemergent application after 2 weeks; type: organism-based; settings: in vivo, other, 336 h; how it was run: as §1
Abutilon theophrasti [10] = test: Herbicidal activity against Abutilon theophrasti (velvetleaf) at postemergent application after 2 weeks; type: functional; how it was run: as §1
Xanthium strumarium [11] = test: Herbicidal activity against Xanthium strumarium (cocklebur) at 100 g/hm2 postemergent application after 2 weeks; type: functional; how it was run: as §1
Xanthium strumarium [12] = test: Herbicidal activity against Xanthium strumarium (cocklebur) at 400 g/hm2 postemergent application after 2 weeks; type: functional; how it was run: as §1
Commelina communis [13] = test: Herbicidal activity against Commelina communis (Asiatic dayflower) at 100 g/hm2 post-emergent application after 2 weeks; type: functional; how it was run: as §1
Commelina communis [14] = test: Herbicidal activity against Commelina communis (Asiatic dayflower) at 400 g/hm2 post-emergent application after 2 weeks; type: functional; how it was run: as §1
Amaranthus retroflexus [15] = test: Herbicidal activity against Amaranthus retroflexus at 400 g/hm2 postemergent application after 2 weeks; type: functional; how it was run: as §1
Portulaca oleracea [16] = test: Herbicidal activity against Portulaca oleracea at 400 g/hm2 postemergent application after 2 weeks; type: functional; how it was run: as §1
Abutilon theophrasti [17] = test: Herbicidal activity against Abutilon theophrasti (velvetleaf) at 400 g/hm2 postemergent application after 2 weeks; type: functional; how it was run: as §1
Abutilon theophrasti [18] = test: Herbicidal activity against Abutilon theophrasti (velvetleaf) at 40 g/hm2 postemergent application after 2 weeks; type: functional; how it was run: as §1
Abutilon theophrasti [19] = test: Herbicidal activity against Abutilon theophrasti (velvetleaf) at 200 g/hm2 postemergent application after 2 weeks; type: functional; how it was run: as §1
Abutilon theophrasti [20] = test: Herbicidal activity against Abutilon theophrasti (velvetleaf) at 1000 g/hm2 postemergent application after 2 weeks; type: functional; how it was run: as §1
Digitaria sanguinalis [21] = test: Herbicidal activity against Digitaria sanguinalis (hairy crabgrass) at 400 g/hm2 postemergent application after 2 weeks; type: functional; how it was run: as §1
Digitaria sanguinalis [22] = test: Herbicidal activity against Digitaria sanguinalis (hairy crabgrass) at 200 g/hm2 postemergent application after 2 weeks; type: functional; how it was run: as §1
Digitaria sanguinalis [23] = test: Herbicidal activity against Digitaria sanguinalis (hairy crabgrass) at 40 g/hm2 postemergent application after 2 weeks; type: functional; how it was run: as §1
Digitaria sanguinalis [24] = test: Herbicidal activity against Digitaria sanguinalis (hairy crabgrass) at 1000 g/hm2 postemergent application after 2 weeks; type: functional; how it was run: as §1
Echinochloa crus-galli [25] = test: Herbicidal activity against Echinochloa crus-galli (barnyard grass) at 400 g/hm2 postemergent application after 2 weeks; type: functional; how it was run: as §1
Echinochloa crus-galli [26] = test: Herbicidal activity against Echinochloa crus-galli (barnyard grass) at 40 g/hm2 postemergent application after 2 weeks; type: functional; how it was run: as §1
Echinochloa crus-galli [27] = test: Herbicidal activity against Echinochloa crus-galli (barnyard grass) at 200 g/hm2 postemergent application after 2 weeks; type: functional; how it was run: as §1
Echinochloa crus-galli [28] = test: Herbicidal activity against Echinochloa crus-galli (barnyard grass) at 1000 g/hm2 postemergent application after 2 weeks; type: functional; how it was run: as §1
Setaria glauca (foxtail) [29] = test: Herbicidal activity against Setaria glauca at 400 g/hm2 postemergent application after 2 weeks
Abutilon theophrasti [30] = test: Herbicidal activity against Abutilon theophrasti (velvetleaf) at 30 g/hm2 postemergent application after 2 weeks; type: functional; how it was run: as §1
Abutilon theophrasti [31] = test: Herbicidal activity against Abutilon theophrasti (velvetleaf) at 120 g/hm2 postemergent application after 2 weeks; type: functional; how it was run: as §1
Abutilon theophrasti [32] = test: Herbicidal activity against Abutilon theophrasti (velvetleaf) at 480 g/hm2 postemergent application after 2 weeks; type: functional; how it was run: as §1
Digitaria sanguinalis [33] = test: Herbicidal activity against Digitaria sanguinalis (hairy crabgrass) at 120 g/hm2 postemergent application after 2 weeks; type: functional; how it was run: as §1
Digitaria sanguinalis [34] = test: Herbicidal activity against Digitaria sanguinalis (hairy crabgrass) at 30 g/hm2 postemergent application after 2 weeks; type: functional; how it was run: as §1
Digitaria sanguinalis [35] = test: Herbicidal activity against Digitaria sanguinalis (hairy crabgrass) at 480 g/hm2 postemergent application after 2 weeks; type: functional; how it was run: as §1
Echinochloa crus-galli [36] = test: Herbicidal activity against Echinochloa crus-galli (barnyard grass) at 30 g/hm2 postemergent application after 2 weeks; type: functional; how it was run: as §1
Echinochloa crus-galli [37] = test: Herbicidal activity against Echinochloa crus-galli (barnyard grass) at 120 g/hm2 postemergent application after 2 weeks; type: functional; how it was run: as §1
Echinochloa crus-galli [38] = test: Herbicidal activity against Echinochloa crus-galli (barnyard grass) at 480 g/hm2 postemergent application after 2 weeks; type: functional; how it was run: as §1
Triticum aestivum [39] = test: Toxicity against Triticum aestivum (wheat) at 25 g/hm2 postemergent application after 2 weeks; type: organism-based; settings: in vivo, other, 336 h
Glycine max [40] = test: Toxicity against Glycine max (soybean) at 25 g/hm2 postemergent application after 2 weeks; type: organism-based; settings: in vivo, other, 336 h
Xanthium strumarium [41] = test: Herbicidal activity against Xanthium strumarium (cocklebur) at 25 g/hm2 postemergent application after 2 weeks; type: functional; how it was run: as §1
Xanthium strumarium [42] = test: Herbicidal activity against Xanthium strumarium (cocklebur) at 40 g/hm2 postemergent application after 2 weeks; type: functional; how it was run: as §1
Commelina communis [43] = test: Herbicidal activity against Commelina communis (Asiatic dayflower) at 25 g/hm2 post-emergent application after 2 weeks; type: functional; how it was run: as §1
Commelina communis [44] = test: Herbicidal activity against Commelina communis (Asiatic dayflower) at 40 g/hm2 post-emergent application after 2 weeks; type: functional; how it was run: as §1
Amaranthus retroflexus [45] = test: Herbicidal activity against Amaranthus retroflexus at 40 g/hm2 postemergent application after 2 weeks; type: functional; how it was run: as §1
Portulaca oleracea [46] = test: Herbicidal activity against Portulaca oleracea at 40 g/hm2 postemergent application after 2 weeks; type: functional; how it was run: as §1
Abutilon theophrasti [47] = test: Herbicidal activity against Abutilon theophrasti (velvetleaf) at 25 g/hm2 postemergent application after 2 weeks; type: functional; how it was run: as §1
Digitaria sanguinalis [48] = test: Herbicidal activity against Digitaria sanguinalis (hairy crabgrass) at 25 g/hm2 postemergent application after 2 weeks; type: functional; how it was run: as §1
Echinochloa crus-galli [49] = test: Herbicidal activity against Echinochloa crus-galli (barnyard grass) at 25 g/hm2 postemergent application after 2 weeks; type: functional; how it was run: as §1
Setaria glauca (foxtail) [50] = test: Herbicidal activity against Setaria glauca at 40 g/hm2 postemergent application after 2 weeks

Compound	Activity (Abutilon theophrasti [1])	Activity (Digitaria sanguinalis [2])	Activity (Echinochloa crus-galli [3])	Selectivity Index [4]	Activity (Triticum aestivum [6])	Activity (Glycine max [8])	LD10 (Glycine max [9])	LD90 (Abutilon theophrasti [10])	Activity (Xanthium strumarium [11])	Activity (Commelina communis [13])	Activity (Abutilon theophrasti [18])	Activity (Abutilon theophrasti [19])	Activity (Abutilon theophrasti [20])	Activity (Digitaria sanguinalis [22])	Activity (Digitaria sanguinalis [23])	Activity (Digitaria sanguinalis [24])	Activity (Echinochloa crus-galli [26])	Activity (Echinochloa crus-galli [27])	Activity (Echinochloa crus-galli [28])	Activity (Abutilon theophrasti [30])	other results
O=C(O)c1cc(Oc2ccc(C(F)(F)F)cc2Cl)ccc1[N+](=O)[O-] [ACIFLUORFEN]	85%	10%	25%	3.4	0%	5%	461.8 g/hm2	137.4 g/hm2	80%	60%	50%	95%	100%	0%	0%	10%	20%	50%	90%	–	Activity (Triticum aestivum [5]): 15%; Activity (Glycine max [7]): 10%; Activity (Xanthium strumarium [12]): <70%; Activity (Commelina communis [14]): <70%; Activity (Amaranthus retroflexus [15]): 95%; Activity (Portulaca oleracea [16]): 95%; Activity (Abutilon theophrasti [17]): 70%; Activity (Digitaria sanguinalis [21]): 70%; Activity (Echinochloa crus-galli [25]): <70%; Activity (Setaria glauca (foxtail) [29]): <70%
CCCCOC(=O)/C=C/COC(=O)c1cc(Oc2ccc(C(F)(F)F)cc2Cl)ccc1[N+](=O)[O-]	–	–	–	–	–	–	–	–	–	–	–	–	–	–	–	–	–	–	–	90%	Activity (Abutilon theophrasti [31]): 90%; Activity (Abutilon theophrasti [32]): 95%; Activity (Digitaria sanguinalis [33]): 80%; Activity (Digitaria sanguinalis [34]): 70%; Activity (Digitaria sanguinalis [35]): 85%; Activity (Echinochloa crus-galli [36]): 10%; Activity (Echinochloa crus-galli [37]): 20%; Activity (Echinochloa crus-galli [38]): 40%
COCCOC(=O)/C=C(\C)OC(=O)c1cc(Oc2ccc(C(F)(F)F)cc2Cl)ccc1[N+](=O)[O-]	–	–	–	–	–	–	–	–	–	–	98%	100%	100%	35%	30%	75%	20%	30%	80%	–	–
CCOC(=O)/C=C/COC(=O)c1cc(Oc2ccc(C(F)(F)F)cc2Cl)ccc1[N+](=O)[O-]	100%	60%	55%	3.2	25%	10%	63 g/hm2	19.4 g/hm2	98%	95%	95%	–	–	–	70%	–	<70%	–	–	95%	Activity (Triticum aestivum [39]): 10%; Activity (Glycine max [40]): 5%; Activity (Xanthium strumarium [41]): 40%; Activity (Xanthium strumarium [42]): 70%; Activity (Commelina communis [43]): 35%; Activity (Commelina communis [44]): <70%; Activity (Amaranthus retroflexus [45]): 95%; Activity (Portulaca oleracea [46]): 95%; Activity (Abutilon theophrasti [47]): 65%; Activity (Abutilon theophrasti [31]): 99%; Activity (Abutilon theophrasti [32]): 100%; Activity (Digitaria sanguinalis [48]): 5%; Activity (Digitaria sanguinalis [33]): 80%; Activity (Digitaria sanguinalis [34]): 60%; Activity (Digitaria sanguinalis [35]): 90%; Activity (Echinochloa crus-galli [49]): 0%; Activity (Echinochloa crus-galli [36]): 40%; Activity (Echinochloa crus-galli [37]): 50%; Activity (Echinochloa crus-galli [38]): 70%; Activity (Setaria glauca (foxtail) [50]): <70%
